Experimental data of several laboratories.
Read-out: cell growth or viability

Compound	cell line	test	conditions	endpoint	value
COc1cc(C(=O)c2nc(-c3c[nH]c4cccc(C)c34)c[nH]2)cc(OC)c1OC	M14	MTS	72 h	IC50	167 nM
O=C(NCc1ccccc1)c1cn(Cc2ccc(C(F)(F)F)cc2)c2ccc(Oc3ccccc3)cc2c1=O	HCC70		72 h	CC50	20500 nM
CC(=O)N[C@H]1[C@@H](O[C@@H]2O[C@H](C[C@@H](O)[C@H]3O[C@@H](n4ccc(=O)[nH]c4=O)[C@H](O)[C@@H]3O)[C@H](O)[C@H](O)[C@H]2NC(=O)/C=C/CCCCCCCCCC(C)C)O[C@H](CO)[C@@H](O)[C@@H]1O	SK-BR-3	WST-1		IC50	110 nM
Cn1cc2cc(C(F)(F)c3nnc4ccc(-c5cnn(C6CC6)c5)nn34)c(F)cc2n1	MKN-45	CCK-8	72 h	IC50	12 nM
N.N.O=C([O-])C1(C(=O)[O-])CCC1.[Pt+2]	Vero	MTT	48 h	IC50	506000 nM
CC[C@@]1(O)C(=O)OCc2c1cc1n(c2=O)Cc2cc3ccccc3nc2-1	MP41	ATP luminescence	72 h	IC50	117 nM
COc1cc(C(=O)c2nc(-c3cccc4[nH]ccc34)c(Br)[nH]2)cc(OC)c1OC	M14	MTS	72 h	IC50	> 1000 nM
N.N.[Cl][Pt][Cl]	Vero	MTT	48 h	IC50	63100 nM
COc1c(C)c2c(c(O)c1C/C=C(\C)CCC(=O)O)C(=O)OC2	MDA-MB-436			IC50	1120 nM
Cc1sc2c(c1C)C(c1ccc(Cl)cc1)=N[C@@H](CC(N)=O)c1nnc(C)n1-2	MP41	ATP luminescence	72 h	IC50	153 nM
O=C(Nc1ccc(Cl)cc1)Nc1cccc(-c2cn(Cc3ccc(Br)cc3)nn2)c1	NCI-H1299	CCK-8	50 µM, 72 h	viability	76.7%
